Source: publication PMC4177010 (Cancer chemotherapy and pharmacology, 2014)

Tests used:
[1] = tested on: SRC2; assay: ChIP at the CYP24A1 promoter in HL-60 cells, SRC2 antibody; format: cell-based, human; conditions: 20 nM 1,25(OH)2D3, 18 hours
[2] = tested on: Caco2 cells; assay: Cell proliferation assay; format: cell-based, human; conditions: 100 nM 1,25(OH)2D3, 5 days
[3] = tested on: caspase 3; assay: rt-PCR mRNA levels in HL-60 cells; format: cell-based, human; conditions: 20 nM 1,25(OH)2D3, 18 hours
[4] = tested on: NCoR; assay: ChIP at the CYP24A1 promoter in HL-60 cells, NCoR antibody; format: cell-based, human; conditions: 20 nM 1,25(OH)2D3, 18 hours
[5] = tested on: caspase 7; assay: rt-PCR mRNA levels in HL-60 cells; format: cell-based, human; conditions: 20 nM 1,25(OH)2D3, 18 hours
[6] = tested on: Survivin; assay: Human apoptosis antibody array, HL-60 cells; format: cell-based; conditions: 1,25(OH)2D3 (20 nM), 18 hours
Outline: (§1)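 Lysates in kit lysis buffer went onto a blocked glass-chip array of 44 apoptosis capture antibodies spotted in duplicate, 18 h at 4 °C. Biotinylated detection antibodies and fluorescent streptavidin were each applied 2 h at room temperature. A fluorescence scan gave spot intensities.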

[7] = tested on: CYP3A4; assay: rt-PCR mRNA levels in HL-60 cells; format: cell-based, human; conditions: 18 hours, 1,25(OH)2D3 (20 nM), PS121912 (3 µM) or a combination thereof
[8] = tested on: HTRA; assay: Human apoptosis antibody array, HL-60 cells; format: cell-based; conditions: 1,25(OH)2D3 (20 nM), 18 hours
Outline: as §1

[9] = tested on: IGF-II; assay: Human apoptosis antibody array, HL-60 cells; format: cell-based; conditions: 1,25(OH)2D3 (20 nM), 18 hours
Outline: as §1

[10] = tested on: SKOV3 cells; assay: Cell proliferation assay; format: cell-based, human; conditions: 100 nM 1,25(OH)2D3, 5 days
[11] = tested on: HL-60 cells; assay: Cell proliferation assay; format: cell-based, human; conditions: HL-60 treated with VDR siRNA; same concentrations as non-transfected cells

## C=C1/C(=C\C=C2/CCC[C@]3(C)[C@@H]([C@H](C)CCCC(C)(C)O)CC[C@@H]23)C[C@@H](O)C[C@@H]1O [1,25(OH)2D3, 1,25-dihydroxyvitamin D3]
[1]
  SRC2 recruitment at the CYP24A1 promoter: recruitment of coactivator SRC2
[2]
  antiproliferative effect: minor antiproliferative effect
[3]
  caspase 3 mRNA levels: no change
[4]
  interaction between VDR and NCoR at the CYP24A1 promoter: reduced
[5]
  caspase 7 mRNA levels: no change
[6]
  Survivin protein level: reduced
[7]
  mRNA levels of CYP3A4: not altered
[8]
  HTRA protein level: upregulated
[9]
  IGF-II protein level: induced
[10]
  antiproliferative effect: minor antiproliferative effect
[11]
  antiproliferation effect in VDR siRNA treated cells: abolished
